In ChEMBL document CHEMBL4265908, “Structure-activity and structure-property relationships of novel Nrf2 activators with a 1,2,4-oxadiazole core and their therapeutic effects on acetaminophen (APAP)-induced acute liver injury” (Eur J Med Chem, 2018):
In brackets after ≈: the same amount, converted by molar mass. Activity calls are given as the source filed them. No cut-off for these calls is given here.

Columns and labels:
[1] = Lipophilicity, log D of the compound at pH 7.4 by potentiometric titration method; type: physicochemical; conditions: buffer
Method in brief: (§1)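 Intrinsic aqueous solubility and logD at pH 7.4 determined by Avdeef-Bucher potentiometric titration on a pION Gemini Profiler.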

[2] = target: T1, Nuclear factor erythroid 2-related factor 2 (Homo sapiens) (UniProt Q16236); experiment: Activation of Nrf2 in human HepG2-ARE-C8 cells assessed as induction of ARE-mediated luciferase activity at 0.1 uM after 24 hrs by luciferase reporter gene assay relative to control; type: cell-based
T1 sequence (whole entry): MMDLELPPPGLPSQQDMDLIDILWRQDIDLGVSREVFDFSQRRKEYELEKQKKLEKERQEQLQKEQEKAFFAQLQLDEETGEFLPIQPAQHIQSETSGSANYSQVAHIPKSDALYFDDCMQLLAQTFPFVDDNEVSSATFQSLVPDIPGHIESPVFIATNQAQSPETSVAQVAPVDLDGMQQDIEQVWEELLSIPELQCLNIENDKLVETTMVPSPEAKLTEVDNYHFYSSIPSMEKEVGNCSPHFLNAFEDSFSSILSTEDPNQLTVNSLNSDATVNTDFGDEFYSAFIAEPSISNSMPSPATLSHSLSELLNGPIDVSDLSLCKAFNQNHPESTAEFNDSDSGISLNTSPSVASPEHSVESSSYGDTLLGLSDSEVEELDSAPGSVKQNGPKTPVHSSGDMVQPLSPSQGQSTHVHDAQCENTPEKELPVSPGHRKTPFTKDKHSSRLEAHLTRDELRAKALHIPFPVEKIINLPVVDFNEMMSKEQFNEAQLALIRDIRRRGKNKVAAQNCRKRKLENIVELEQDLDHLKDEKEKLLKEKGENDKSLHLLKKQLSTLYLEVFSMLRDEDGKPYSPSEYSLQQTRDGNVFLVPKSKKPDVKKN
Method in brief: (§2)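 HepG2-ARE-C8 cells stably carrying ARE-luciferase, grown in DMEM with 10% FBS at 37 °C and 5% CO2. Seeded at 5 × 10^4 cells/well, left overnight, then given compound diluted from a 10 mM DMSO stock for 24 h. Cells lysed and luciferase read as RLU. Inductivity = (RLUtest − RLUblank)/(RLUcontrol − RLUblank), with DMSO as control. Mean ± SEM of three experiments.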

[3] = Intrinsic aqueous solubility of the compound by potentiometric titration method; type: physicochemical; method in brief: as §1
[4] = target: T1, Nuclear factor erythroid 2-related factor 2 (Homo sapiens); experiment: Activation of Nrf2 in human HepG2-ARE-C8 cells assessed as induction of ARE-mediated luciferase activity at 40 uM after 24 hrs by luciferase reporter gene assay relative to control; type: cell-based; method in brief: as §2
[5] = target: T1, Nuclear factor erythroid 2-related factor 2 (Homo sapiens); experiment: Activation of Nrf2 in human HepG2-ARE-C8 cells assessed as induction of ARE-mediated luciferase activity at 20 uM after 24 hrs by luciferase reporter gene assay relative to control; type: cell-based; method in brief: as §2
[6] = target: T1, Nuclear factor erythroid 2-related factor 2 (Homo sapiens); experiment: Activation of Nrf2 in human HepG2-ARE-C8 cells assessed as induction of ARE-mediated luciferase activity at 1 uM after 24 hrs by luciferase reporter gene assay relative to control; type: cell-based; method in brief: as §2
HepG2 = experiment: Cytotoxicity against human HepG2 cells at 80 uM after 24 hrs by MTT assay; type: cell-based; conditions: hepg2, 24 h
[7] = target: T1, Nuclear factor erythroid 2-related factor 2 (Homo sapiens); experiment: Activation of Nrf2 in human HepG2-ARE-C8 cells assessed as induction of ARE-mediated luciferase activity at 80 uM after 24 hrs by luciferase reporter gene assay relative to control; type: cell-based; method in brief: as §2
[8] = target: T1, Nuclear factor erythroid 2-related factor 2 (Homo sapiens); experiment: Activation of Nrf2 in human HepG2-ARE-C8 cells assessed as induction of ARE-mediated luciferase activity at 0.01 uM after 24 hrs by luciferase reporter gene assay relative to control; type: cell-based; method in brief: as §2
L02 [9] = experiment: Cytotoxicity against human LO2 cells up to 160 uM after 24 hrs by MTT assay; type: cell-based; conditions: l02, 24 h
Method in brief: (§3)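 LO2 cells plated for 12 h, then treated for 24 h with 0, 0.2, 2, 20, 40, 80 or 160 μM compound diluted in medium from a DMSO stock. MTT (5 mg/mL stock) added for 4 h, formazan dissolved in DMSO, A570 read. Viability computed from OD relative to DMSO control and blank. Mean ± SD of three experiments.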

[10] = target: T1, Nuclear factor erythroid 2-related factor 2 (Homo sapiens); experiment: Activation of Nrf2 in human HepG2-ARE-C8 cells assessed as induction of ARE-mediated luciferase activity at 2 uM after 24 hrs by luciferase reporter gene assay relative to control; type: cell-based
[11] = target: T1, Nuclear factor erythroid 2-related factor 2 (Homo sapiens); experiment: Activation of Nrf2 in human HepG2-ARE-C8 cells assessed as induction of ARE-mediated luciferase activity at 0.02 uM after 24 hrs by luciferase reporter gene assay relative to control; type: cell-based
L02 [12] = experiment: Hepatoprotective activity against APAP-induced cell injury in human LO2 cells assessed as increase in cell viability at 20 uM pretreated for 24 hrs followed by APAP treatment measured after 24 hrs by MTT assay; type: functional
Method in brief: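 LO2 cells plated for 12 h and pretreated for 24 h with 5, 10 or 20 μM compound. One arm was first transfected with 50 nM Nrf2 siRNA before receiving 20 μM compound. Medium then replaced with medium containing 8 mM APAP for 24 h. Viability by MTT at A570. Mean ± SD of three experiments.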

[13] = target: T1, Nuclear factor erythroid 2-related factor 2 (Homo sapiens); experiment: Activation of Nrf2 in human HepG2-ARE-C8 cells assessed as induction of ARE-mediated luciferase activity at 0.2 uM after 24 hrs by luciferase reporter gene assay relative to control; type: cell-based
L02 [14] = experiment: Cytotoxicity against human LO2 cells at 160 uM after 24 hrs by MTT assay; type: cell-based; conditions: l02, 24 h; method in brief: as §3

Row | SMILES | logD [1] | Activity [2] | solubility [3] [µM] | Activity [4] | Activity [5] | Activity [6] | Activity (HepG2) | Activity [7] | Activity [8] | Activity (L02 [9]) | Activity [10] | Activity [11] | Activity (L02 [12]) | Activity [13] | Activity (L02 [14])
1 | Fc1ccc(-c2nc(-c3ccc(Br)cc3)no2)cc1F | 3.91 | 3.78 | 77 (≈ 26 µg/mL) | 12.2 | 8.65 | 4.49 | Non-Toxic | 18.2 | 2.68 | – | – | – | – | – | –
2 | COc1cccc(-c2noc(-c3ccc(F)c(F)c3)n2)c1 | 3.91 | 1.87 | 86 (≈ 24.8 µg/mL) | 15.2 | 14.2 | 5.35 | Non-Toxic | 16.4 | 1.63 | – | – | – | – | – | –
3 | Cc1ccnc(-c2noc(-c3ccc(F)c(F)c3)n2)c1 | 2.65 | 1.06 | 220 (≈ 60.1 µg/mL) | 9.76 | 8.96 | 2.04 | Non-Toxic | 10.6 | 0.63 | – | – | – | – | – | –
4 | Cc1cccc(-c2noc(-c3ccc(F)c(F)c3)n2)n1 | 2.86 | 1.08 | 200 (≈ 54.6 µg/mL) | 4.46 | 3.96 | 2.65 | Non-Toxic | 5.68 | 1.16 | – | – | – | – | – | –
5 | Cc1ccc(-c2noc(-c3ccc(F)c(F)c3)n2)cc1 | 4.16 | 1.22 | 35 (≈ 9.53 µg/mL) | 6.62 | 2.51 | 1.85 | Non-Toxic | 10.2 | 0.67 | – | – | – | – | – | –
6 | CC(C)(C)c1cc(O)ccc1O [E319] | – | – | – | 2.14 | 1.41 | – | – | 5.27 | – | <= 7% | 1.24 | 1.18 | Active | 1.25 | –
7 | CN(C)C=O | – | 1 | – | 2.97 | 1.65 | 1.1 | – | – | 0.82 | – | – | – | Active | – | –
8 | Fc1cc(F)c(-c2nc(-c3ccc4nc[nH]c4c3)no2)cc1Cl | – | 1.18 | – | 5.14 | 3.35 | 1.26 | Non-Toxic | 7.61 | 1.94 | – | – | – | – | – | –
9 | Fc1ccc(-c2nc(-c3ccc4nc[nH]c4c3)no2)cc1F | 3.3 | 6.21 | 99 (≈ 29.5 µg/mL) | 42.6 | 24 | 12.3 | Non-Toxic | 49.9 | 1.46 | – | – | – | – | – | <= 20%
10 | Brc1ccc(-c2nc(-c3ccc4nc[nH]c4c3)no2)cc1 | – | 0.25 | – | 3.44 | 13.4 | 0.87 | Non-Toxic | 2.75 | 0.22 | – | – | – | – | – | –
11 | Fc1ccc(-c2nc(-c3ccccc3F)no2)cc1F | – | 3.96 | – | 5.91 | 4.85 | 4.25 | Non-Toxic | 6.95 | 3.85 | – | – | – | – | – | –
12 | CC(C)(C)c1ccc(-c2noc(-c3ccc(F)c(F)c3)n2)cc1 | 3.92 | 2.88 | 91 (≈ 28.6 µg/mL) | 13.2 | 8.35 | 2.91 | Non-Toxic | 24 | 1.35 | – | – | – | – | – | –
13 | Fc1cccc(-c2nc(-c3ccc4nc[nH]c4c3)no2)c1 | – | 2.69 | – | 12.4 | 8.83 | 4.49 | Non-Toxic | 14.1 | 1.21 | – | – | – | – | – | –
14 | Fc1ccc(-c2nc(-c3cnccn3)no2)cc1F | – | 1.43 | – | 2.83 | 1.81 | 1.95 | Non-Toxic | 3.35 | 1.13 | – | – | – | – | – | –
15 | Fc1ccc(-c2nc(-c3ccc(-c4ccccc4)cc3)no2)cc1F | 4.75 | 1.25 | 16 (≈ 5.35 µg/mL) | 10.8 | 8.54 | 6.75 | Non-Toxic | 14.7 | 1.15 | – | – | – | – | – | –
16 | Fc1ccc(-c2nc(-c3ccc4ccccc4c3)no2)cc1F | – | 1.27 | – | 1.96 | 1.96 | 1.52 | Non-Toxic | 3.57 | 1.16 | – | – | – | – | – | –
17 | Fc1ccc(-c2nc(-c3ccc4nc[nH]c4c3)no2)cc1 | – | – | – | – | – | – | Non-Toxic | – | 1.57 | – | – | – | – | – | <= 20%
18 | COc1cc(OC)cc(-c2noc(-c3ccc(F)c(F)c3)n2)c1 | – | 1.91 | – | 3.55 | 3.45 | 2.15 | Non-Toxic | 4.45 | 1.87 | – | – | – | – | – | –
19 | Fc1ccc(-c2nc(-c3ccc4nc[nH]c4c3)no2)c(Cl)c1 | – | 2.98 | – | 14.7 | 11.8 | 4.22 | Non-Toxic | 18.3 | 0.68 | – | – | – | – | – | –
